Reference: ChEMBL document CHEMBL4406881, “Design, synthesis and biological evaluation of benzoylacrylic acid shikonin ester derivatives as irreversible dual inhibitors of tubulin and EGFR” (Bioorg Med Chem, 2019)
The source made the active and inactive calls. The rule behind the calls is not given here.

What was measured:
MCF7 = experiment: Antiproliferative activity against human MCF7 cells assessed as reduction in cell viability after 24 hrs by MTT assay; type: functional, cell-based; conditions: MCF7, 24 h
Outline: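 MTT colorimetric assay. Cells in log phase in medium with 10% FBS were seeded at 10⁴ cells/well and left overnight at 37 °C, 5% CO₂ to reattach. Compounds were added at 0.1, 1, 10 and 100 μM in 10% FBS for 24 h. IC50 reported as mean ± SD of three independent experiments.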

[1] = target: T1, Epidermal growth factor receptor (Homo sapiens, UniProt P00533); experiment: Inhibition of C-terminal His-tagged N-terminal GST-tagged human EGFR (668 to 1210 residues) expressed in baculovirus infected Sf9 cells after 30 mins in presence of gamma-[32p-ATP] binding assay
A549 [2] = experiment: Induction of apoptosis in human A549 cells assessed as necrotic cells after at 8 uM 24 hrs by Annexin-V/PI staining based flow cytometry analysis (reference value: 1.81%); type: functional
Outline: (§1)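 A549 cells seeded overnight at 37 °C, 5% CO2, then exposed to 0, 2, 4, 8 or 12 µM for 24 h (dose series) or 8 µM for 0, 12, 24, 36 h (time series). Harvested, PBS-washed, stained with Annexin V-FITC and PI in binding buffer 15 min at room temperature in the dark, analysed by flow cytometry; three independent experiments.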

A549 [3] = experiment: Induction of apoptosis in human A549 cells assessed as late apoptotic cells at 12 uM after 24 hrs by Annexin-V/PI staining based flow cytometry analysis (reference value: 5.69%); type: functional
A549 [4] = experiment: Induction of apoptosis in human A549 cells assessed as necrotic cells after at 12 uM 24 hrs by Annexin-V/PI staining based flow cytometry analysis (reference value: 1.81%); type: functional; outline: as §1
A549 [5] = experiment: Induction of apoptosis in human A549 cells assessed as early apoptotic cells at 8 uM after 12 hrs by Annexin-V/PI staining based flow cytometry analysis (reference value: 2.02%); type: functional
A549 [6] = experiment: Induction of apoptosis in human A549 cells assessed as necrotic cells after at 8 uM 12 hrs by Annexin-V/PI staining based flow cytometry analysis (reference value: 2.98%); type: functional; outline: as §1
A549 [7] = experiment: Induction of apoptosis in human A549 cells assessed as viable cells at 8 uM after 24 hrs by Annexin-V/PI staining based flow cytometry analysis (reference value: 88.4%); type: functional; conditions: A549, 24 h, read-out: Activity; outline: as §1
A549 [8] = experiment: Induction of apoptosis in human A549 cells assessed as necrotic cells after at 8 uM 24 hrs by Annexin-V/PI staining based flow cytometry analysis (reference value: 2.98%); type: functional; outline: as §1
A549 [9] = experiment: Induction of apoptosis in human A549 cells assessed as viable cells at 8 uM after 36 hrs by Annexin-V/PI staining based flow cytometry analysis (reference value: 88.4%); type: functional; conditions: A549, 36 h, read-out: Activity; outline: as §1
A549 [10] = experiment: Induction of apoptosis in human A549 cells assessed as reduction in caspase-3 expression at 2 to 8 uM after 24 hrs by Western blot analysis; type: functional, cell-based
Outline: (§2)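 A549 cells in 6-well plates were lysed in RIPA buffer with protease inhibitors on ice for 30 min and cleared at 4 °C. Protein was quantified by BCA, run on SDS-PAGE and transferred to PVDF. Membranes were blocked with milk, probed with primary antibody (1:1000) overnight at 4 °C, then secondary antibody (1:3000-1:5000) 1 h at RT. Detection by ECL; band densitometry normalised to GAPDH (β-actin also used). Three independent experiments.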

A549 [11] = experiment: Induction of apoptosis in human A549 cells assessed as PARP cleavage expression at 2 to 8 uM after 24 hrs by Western blot analysis; type: functional, cell-based
Outline: (§3)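 Western blot of A549 cells treated for 24 h. Lysates in RIPA buffer were run on SDS-PAGE and transferred to PVDF. Primary antibody at 1:1000 overnight at 4 °C, secondary antibody at 1:3000-1:5000 for 1 h, ECL detection. Densitometry was normalised to GAPDH; mean ± S.E.M. from three independent experiments.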

A549 [12] = experiment: Induction of apoptosis in human A549 cells assessed as caspase-9 cleavage expression at 2 to 8 uM after 24 hrs by Western blot analysis; type: functional, cell-based; outline: as §3
A549 [13] = experiment: Induction of apoptosis in human A549 cells assessed as caspase-3 cleavage expression at 2 to 8 uM after 24 hrs by Western blot analysis; type: functional, cell-based; outline: as §3
A549 [14] = experiment: Induction of apoptosis in human A549 cells assessed as low mitochondrial membrane potential at 12 uM after 12 hrs by JC-1 staining-based flow cytometric analysis (reference value: 6.3%); type: functional
A549 [15] = experiment: Induction of apoptosis in human A549 cells assessed as high mitochondrial membrane potential at 12 uM after 12 hrs by JC-1 staining-based flow cytometric analysis (reference value: 90.6%); type: functional
Outline: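 JC-1 staining of A549 cells treated for 12 h. CCCP-treated wells, 20 min at 37 °C, served as positive control. Collected cells were incubated with JC-1 solution at 37 °C for 30 min, washed, and analysed by flow cytometry for the fraction with high ΔΨm and for PI-positive cells. Results are mean ± S.E.M. of three replicates.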

A549 [16] = experiment: Cell cycle arrest in human A549 cells assessed as accumulation at G1 phase at 4 uM after 24 hrs by RNAse A/ PI staining based flow cytometric analysis (reference value: 73.30%); type: functional
Outline: (§4)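 A549 cells at 5.0×10^4 per well were grown 12 h at 37 °C. Treatment was 0, 2, 4 or 8 µM for 24 h, or 8 µM for 0, 12, 24 or 36 h. Cells were fixed in 70% ethanol at −20 °C for at least 12 h, then stained in PBS with 0.1 mg/mL RNase A and 5 µg/mL PI. At least 10,000 events per sample were collected by flow cytometry to give G0/G1, S and G2/M percentages.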

A549 [17] = experiment: Cell cycle arrest in human A549 cells assessed as accumulation at S phase at 4 uM after 24 hrs by RNAse A/ PI staining based flow cytometric analysis (reference value: 17.23%); type: functional; outline: as §4
A549 [18] = experiment: Cell cycle arrest in human A549 cells assessed as accumulation at S phase at 8 uM after 24 hrs by RNAse A/ PI staining based flow cytometric analysis (reference value: 17.23%); type: functional; outline: as §4
A549 [19] = experiment: Cell cycle arrest in human A549 cells assessed as accumulation at G2/M phase at 8 uM after 24 hrs by RNAse A/ PI staining based flow cytometric analysis (reference value: 9.47%); type: functional; outline: as §4
A549 [20] = experiment: Inhibition of Wnt/beta-catenin signaling pathway in human A549 cells assessed as reduction in beta-catenin expression in cytoplasm by Western blot analysis; type: cell-based; outline: as §2
[21] = target: T1, Epidermal growth factor receptor; experiment: Inhibition of EGFR signalling in human A549 cells assessed as reduction in EGFR phosphorylation after 24 hrs by Western blot analysis; type: cell-based; outline: as §2
[22] = target: T1, Epidermal growth factor receptor; experiment: Inhibition of EGFR signalling in human A549 cells assessed as reduction in ERK phosphorylation after 24 hrs by Western blot analysis; type: cell-based; outline: as §2
A549 [23] = experiment: Cell cycle arrest in human A549 cells assessed as accumulation at G1 phase at 8 uM after 36 hrs by RNAse A/ PI staining based flow cytometric analysis (reference value: 67.69%); type: functional; outline: as §4

T1 sequence (P00533 whole entry, the tested form may be a part): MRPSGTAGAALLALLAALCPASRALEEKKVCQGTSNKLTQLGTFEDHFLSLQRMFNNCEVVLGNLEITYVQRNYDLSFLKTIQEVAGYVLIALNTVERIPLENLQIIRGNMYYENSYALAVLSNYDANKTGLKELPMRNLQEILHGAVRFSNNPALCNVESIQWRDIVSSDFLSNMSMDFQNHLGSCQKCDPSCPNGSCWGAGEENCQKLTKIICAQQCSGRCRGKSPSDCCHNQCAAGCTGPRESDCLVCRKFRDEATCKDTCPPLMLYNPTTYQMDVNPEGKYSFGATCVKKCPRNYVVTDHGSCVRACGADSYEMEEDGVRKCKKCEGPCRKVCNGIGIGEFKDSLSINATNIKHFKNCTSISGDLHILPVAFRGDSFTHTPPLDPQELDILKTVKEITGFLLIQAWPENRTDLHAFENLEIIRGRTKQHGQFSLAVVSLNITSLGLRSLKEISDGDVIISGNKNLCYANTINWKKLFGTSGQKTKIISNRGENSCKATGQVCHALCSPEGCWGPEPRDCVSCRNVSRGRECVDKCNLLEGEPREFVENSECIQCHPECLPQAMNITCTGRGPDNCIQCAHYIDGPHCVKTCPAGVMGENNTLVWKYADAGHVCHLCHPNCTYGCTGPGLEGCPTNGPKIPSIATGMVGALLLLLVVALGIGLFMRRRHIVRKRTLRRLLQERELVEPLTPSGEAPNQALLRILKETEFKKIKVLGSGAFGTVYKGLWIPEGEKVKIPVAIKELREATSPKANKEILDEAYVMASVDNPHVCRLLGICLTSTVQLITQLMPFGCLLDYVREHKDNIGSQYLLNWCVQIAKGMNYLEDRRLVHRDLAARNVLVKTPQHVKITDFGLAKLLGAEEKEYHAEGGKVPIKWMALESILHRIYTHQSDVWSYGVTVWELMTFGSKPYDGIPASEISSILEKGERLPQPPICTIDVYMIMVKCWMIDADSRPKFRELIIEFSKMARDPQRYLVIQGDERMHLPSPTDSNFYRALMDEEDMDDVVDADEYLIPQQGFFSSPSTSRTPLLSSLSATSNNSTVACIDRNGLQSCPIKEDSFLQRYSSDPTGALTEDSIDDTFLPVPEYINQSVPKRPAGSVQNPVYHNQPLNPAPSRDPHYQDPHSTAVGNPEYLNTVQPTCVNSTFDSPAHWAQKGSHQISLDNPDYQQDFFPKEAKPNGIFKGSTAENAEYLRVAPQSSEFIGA

- IC50 (MCF7): 8.9 µM
- IC50 [1]: 0.0227 µM
- inhibition [21]: Dose-dependent effect
- inhibition [22]: Dose-dependent effect
SMILES: CC(C)=CC[C@@H](OC(=O)/C=C\C(=O)c1ccc(F)cc1)C1=CC(=O)c2c(O)ccc(O)c2C1=O
- Activity (A549 [2]): 3.29%
- Activity (A549 [3]): 38.1%
- Activity (A549 [4]): 4.16%
- Activity (A549 [5]): 8.92%
- Activity (A549 [6]): 2.04%
- viability at 8 µM (A549 [7]): 37.1%
- Activity (A549 [8]): 3.72%
- viability at 8 µM (A549 [9]): 12.2%
- Activity (A549 [10]): Active
- Activity (A549 [11]): Active
- Activity (A549 [12]): Active
- Activity (A549 [13]): Active
- Activity (A549 [14]): 58.7%
- Activity (A549 [15]): 38.6%
- Activity (A549 [16]): 59.17%
- Activity (A549 [17]): 19.8%
- Activity (A549 [18]): 19.66%
- Activity (A549 [19]): 33.01%
- inhibition (A549 [20]): Dose-dependent effect
- Activity (A549 [23]): 30.88%
